# Measurements as given in ChEMBL document CHEMBL1154833, “Curcuminoid analogs with potent activity against Trypanosoma and Leishmania species” (Eur J Med Chem, 2010).
# Key:
# [1] = system: Leishmania major; test: Antileishmanial activity against Leishmania major Friedlin promastigotes after 48 hrs by alamar blue assay; assay type: functional, organism-based
# Method in brief: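 L. major Friedlin promastigotes grown in HOMEM with 10% FBS at 25 °C. Alamar Blue fluorescence assay in 96-well plates. 3–6 independent experiments unless noted.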
# [2] = system: HEK293; test: Cytotoxicity against HEK293 cells after 16 hrs by alamar blue assay; assay type: cell-based, Homo sapiens
# Method in brief: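 HEK293T cells grown in DMEM-based medium with 10% newborn bovine serum at 37 °C, 5% CO2. Doubling dilutions of compound added for 16 h, then resazurin added. Fluorescence read at emission 590 nm after a further 24 h.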
# [3] = system: Leishmania mexicana; test: Antileishmanial activity against Leishmania mexicana MNYC/BZ/62/M379 amastigotes after 48 hrs by alamar blue assay; assay type: functional, organism-based
# Method in brief: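 Axenic L. mexicana MNYC/BZ/62/M379 amastigotes kept at 33 °C under CO2 in Schneider's Drosophila medium with 20% FBS and 0.3% gentamycin. Alamar Blue fluorescence read-out.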
# [4] = system: Trypanosoma brucei brucei; test: Antitrypanosomal activity against Trypanosoma brucei brucei 427 after 48 hrs by alamar blue assay; assay type: functional, organism-based
# [5] = system: Trypanosoma brucei brucei; test: Antitrypanosomal activity against diminazene-resistant Trypanosoma brucei brucei deltaTbat1-KO after 48 hrs by alamar blue assay; assay type: functional, organism-based
# [6] = system: Trypanosoma brucei brucei; test: Antitrypanosomal activity against multidrug-resistant Trypanosoma brucei brucei B48 after 48 hrs by alamar blue assay; assay type: functional, organism-based; details: B48, 48 h
# [7] = Leishmania major, Friedlin, 48 h, read-out: EC50
# [8] = Homo sapiens, HEK293, 16 h, read-out: EC50
# [9] = Leishmania mexicana, MNYC/BZ/62/M379, 48 h, read-out: EC50
# [10] = Trypanosoma brucei, 427, 48 h, read-out: EC50
SMILES,EC50 [1],EC50 ([2]; hek293),EC50 [3],EC50 [4],EC50 [5] [µM],EC50 [6] [µM],"EC50 [1, 7] [µM]","EC50 [2, 8] [µM]","EC50 [3, 9] [µM]","EC50 [4, 10] [µM]"
COc1cc(/C=C/C(=O)CC(=O)/C=C/c2ccc(OC(=O)c3ccccc3)c(OC)c2)ccc1OC(=O)c1ccccc1,ND(Insoluble),ND(Insoluble),ND(Insoluble),ND(Insoluble),–,–,–,–,–,–
COc1cc(/C=C/C(=O)CC(=O)/C=C/c2ccc(OCCO)cc2)ccc1O,–,–,–,–,0.85,1.1,9.7,46,32,0.7
COc1cc(/C=C/C(=O)CC(=O)/C=C/c2cc(OC)c(O)c([N+](=O)[O-])c2)ccc1O,–,–,–,–,18,25,28,82,14,15
COc1cc(/C=C/C(=O)CC(=O)/C=C/c2ccc(OC(C)=O)cc2)ccc1OC(C)=O,–,–,–,–,2,0.92,> 100,49,43,1.5
CCCCCOc1ccc(CC/C=C/C(=O)CCc2ccc(OCCCCC)c(OC)c2)cc1OC,–,–,–,–,1.2,1.8,6.6,43,53,1.1
COc1cc(CC/C=C/C(=O)CCc2ccc(OC(C)=O)c(OC)c2)ccc1OC(C)=O,–,–,–,–,0.042,0.021,7.8,30,35,0.052
COc1cc(CCCCC(=O)CCc2ccc(O)c(OC)c2)ccc1O,–,–,–,–,28,27,37,140,> 50,32
COc1cc(CCC(=O)CC(=O)CCc2ccc(O)c(O)c2)ccc1O,–,–,–,–,0.52,0.43,11,130,16,0.5
COc1cc(/C=C/C(=O)CC(=O)/C=C/c2ccc(O)cc2)ccc1OC(=O)c1ccccc1,–,–,–,–,1.6,4.7,42,370,> 100,1.2
COc1cc(/C=C/C(=O)CC(=O)/C=C/c2ccc(OC(=O)c3ccccc3)cc2)ccc1OC(=O)c1ccccc1,ND(Insoluble),ND(Insoluble),ND(Insoluble),ND(Insoluble),–,–,–,–,–,–
O=C(/C=C/c1ccc(O)cc1)CC(=O)/C=C/c1ccc(OC(=O)c2ccccc2)cc1,–,–,–,–,10,12,60,270,> 100,4.1
CCCOc1ccc(/C=C/C(=O)CC(=O)/C=C/c2ccc(OCCC)c(OC)c2)cc1OC,–,–,–,–,1.8,1.6,28,> 500,34,1.3
COc1cc(/C=C/C(=O)CC(=O)/C=C/c2ccc(OCC=C(C)C)c(OC)c2)ccc1O,–,–,–,–,1.7,2,7.6,> 500,21,1.4
COc1cc(/C=C/C(=O)CC(=O)/C=C/c2ccc(OCC=C(C)C)cc2)ccc1OCC=C(C)C,–,–,–,–,2.9,3.1,48,> 500,27,1.9
COc1ccc(/C=C/C(=O)CC(=O)/C=C/c2ccc(O)c(OC)c2)cc1,–,–,–,–,2,2.1,23,79,38,1.7
COc1ccc(/C=C/C(=O)CC(=O)/C=C/c2ccc(OC)c(OC)c2)cc1,–,–,–,–,1.9,1.9,23,690,61,1.6

SMILES,EC50 [1],EC50 ([2]; hek293),EC50 [3],EC50 [4],EC50 [5] [µM],EC50 [6] [µM],"EC50 [1, 7] [µM]","EC50 [2, 8] [µM]","EC50 [3, 9] [µM]","EC50 [4, 10] [µM]"
COc1ccc(/C=C/C(=O)CC(=O)/C=C/c2ccc(O)cc2)cc1,–,–,–,–,8.8,2.9,87,400,32,8.9
O=C(/C=C/c1ccc(OC(=O)c2ccccc2)cc1)CC(=O)/C=C/c1ccc(OC(=O)c2ccccc2)cc1,ND(Insoluble),ND(Insoluble),ND(Insoluble),ND(Insoluble),–,–,–,–,–,–
COc1cc(/C=C/C=C/C(=O)CCc2ccc(O)c(OC)c2)ccc1O,–,–,–,–,9.7,2.2,30,76,22,4.1
COc1cc(/C=C/C(=O)CC(=O)/C=C/c2ccc(OCCO)c(OC)c2)ccc1O,–,–,–,–,2.9,1.8,22,25,30,2.9
COc1cc(/C=C/C(=O)CC(=O)/C=C/c2ccc(OCCO)c(OC)c2)ccc1OCCO,–,–,–,–,2.3,1.6,33,20,37,1.8
COc1ccc(CCC(=O)CC(O)CCc2ccc(OC)c(OC)c2)cc1OC (configuration not stated),–,–,–,–,–,–,41,370,> 100,–
COc1cc(/C=C/C(=O)CC(=O)/C=C/c2ccc(OC(C)=O)c(OC)c2)ccc1OC(C)=O,–,–,–,–,2.2,1.2,73,80,34,1.6
O=C(/C=C/c1ccc(O)c(O)c1)CC(=O)/C=C/c1ccc(O)c(O)c1,–,–,–,–,2.5,3.4,26,39,12,1.8
COc1cc(/C=C/C=C/C(=O)/C=C/c2ccc(O)c(OC)c2)ccc1O,–,–,–,–,1.4,0.58,7.4,22,4.8,1.1
O=C(/C=C/c1ccc(O)cc1)CC(=O)/C=C/c1ccc(O)cc1 [BISDEMETHOXYCURCUMIN],–,–,–,–,9.5,4.5,72,200,63,7.7
O=C(/C=C/CCc1ccc(O)c(O)c1)CCc1ccc(O)c(O)c1 [DEHYDROHIRSUTANONOL],–,–,–,–,3.2,–,> 100,220,17,2.5
COc1cc(/C=C/C(O)=C/C(=O)/C=C/c2ccc(O)cc2)ccc1O [DEMETHOXYCURCUMIN],–,–,–,–,5.9,2.2,37,40,37,4.6
O=C(CCc1ccc(O)c(O)c1)CC(=O)CCc1ccc(O)c(O)c1 [DIDEMETHYLTETRAHYDROCURCUMIN],–,–,–,–,1.5,1.7,> 100,150,53,1.9
COc1cc(CCC(O)CC(O)CCc2ccc(O)c(OC)c2)ccc1O (configuration not stated) [OCTAHYDROCURCUMIN],–,–,–,–,61,> 100,> 100,–,> 100,78
N=C(N)c1ccc(OCCCCCOc2ccc(C(=N)N)cc2)cc1 [PENTAMIDINE],–,–,–,–,–,0.67,3.8,–,16,–
COc1cc(CCC(=O)CC(=O)CCc2ccc(O)cc2)ccc1O [TETRAHYDRODEMETHOXYCURCUMIN],–,–,–,–,34,18,> 100,–,> 50,22
